# Measured values published in ChEMBL document CHEMBL1126849, “Synthesis of A-ring fluorinated derivatives of (17 alpha,20E/Z)-[125I]iodovinylestradiols: effect on receptor binding and receptor-mediated target tissue uptake” (J Med Chem, 1993).
# What was measured:
# Details in all cases: in vivo
# [1] = test system: Rattus norvegicus; assay: Biodistribution in kidney of Immature Female rat after 1 hr administration of 3 micro Ci (111 kBq) in the absence of 60 microg estradiol; format: ADME, organism-based
# Summary of the method: (§1)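 Immature female Long Evans rats (21–24 days, 45–70 g), unanesthetized in retention cages, given 3 µCi (111 kBq) 125I-labeled steroid i.v. via lateral tail vein. Vehicle was ethanol diluted in saline containing 1% Tween-80, giving 9% ethanol final. The blocking group received 60 µg unlabeled estradiol co-injected. Rats were killed under ether by axillary bleeding, and tissues were KCl-washed and gamma-counted. Data are %ID/g, mean ± SE, n=3–5.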
# [2] = test system: Rattus norvegicus; assay: Biodistribution in blood of Immature Female rat after 5 hour administration of 3 micro Ci (111 kBq) in the absence of 60 microg estradiol; format: ADME, organism-based; summary of the method: as §1
# [3] = test system: Rattus norvegicus; assay: Biodistribution in uterus of Immature Female rat after 12 hour administration of 3 micro Ci (111 kBq) in the absence of 60 microg estradiol; format: ADME, organism-based
# Summary of the method: (§2)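 Immature female Long Evans rats (21–24 days, 45–70 g), 3–5 per group, unanesthetized in retention cages, given 3 μCi (111 kBq) 125I-labeled steroid by lateral tail vein. Vehicle: ethanol diluted with saline containing 1% Tween-80, final ethanol 9%. +E2 group co-injected 60 μg unlabeled estradiol (1 h only). Killed under ether; tissues KCl-washed, weighed, gamma-counted. Output: %ID/g (mean, SE) and uterus to blood or nontarget (muscle, spleen, lungs) ratios.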
# [4] = test system: Rattus norvegicus; assay: Biodistribution in liver of Immature Female rat after 1 hr administration of 3 micro Ci (111 kBq) in the presence of (+E2); format: ADME, organism-based; summary of the method: as §1
# [5] = test system: Rattus norvegicus; assay: Biodistribution in fat of Immature Female rat after 12 hour administration of 3 micro Ci (111 kBq) in the absence of 60 microg estradiol; format: ADME, organism-based, Adipose tissue; summary of the method: as §1
# [6] = test system: Rattus norvegicus; assay: Biodistribution in fat of Immature Female rat after 1 hr administration of 3 micro Ci (111 kBq) in the presence of (+E2); format: ADME, organism-based, Adipose tissue; summary of the method: as §1
# [7] = test system: Rattus norvegicus; assay: Biodistribution in blood of Immature Female rat after 12 hour administration of 3 micro Ci (111 kBq) in the absence of 60 microg estradiol; format: ADME, organism-based; summary of the method: as §1
# [8] = test system: Rattus norvegicus; assay: Biodistribution in uterus / blood of Immature Female rat after 1 hr administration of 3 micro Ci (111 kBq) in the absence of 60 microg estradiol; format: ADME, organism-based
# Summary of the method: (§3)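 Same in vivo procedure: immature female Long Evans rats (21–24 days), three to five per group, 3 μCi (111 kBq) tracer i.v. via tail vein in 9% ethanol/saline/1% Tween-80, ± 60 μg estradiol co-injected at 1 h. Uterus %ID/g (gamma counting) divided by blood, or by nontarget organ (muscle, spleen, lungs), %ID/g to give ratios.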
# [9] = test system: Rattus norvegicus; assay: Biodistribution in kidney of Immature Female rat after 12 hour administration of 3 micro Ci (111 kBq) in the absence of 60 microg estradiol; format: ADME, organism-based; summary of the method: as §1
# [10] = test system: Rattus norvegicus; assay: Biodistribution in blood of Immature Female rat after 3 hour administration of 3 micro Ci (111 kBq) in the absence of 60 microg estradiol; format: ADME, organism-based; summary of the method: as §1
# [11] = test system: Rattus norvegicus; assay: Biodistribution in muscle of Immature Female rat after 12 hour administration of 3 micro Ci (111 kBq) in the absence of 60 microg estradiol; format: ADME, organism-based, Muscle tissue
# Summary of the method: (§4)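 Immature female Long Evans rats (21–24 days, 45–70 g), three to five per group, given 125I-labeled steroid (3 μCi, 111 kBq) by lateral tail vein without anesthesia. Vehicle: ethanol diluted in saline with 1% Tween-80, final ethanol 9%, 0.22 μm filtered. +E2 groups received 60 μg unlabeled estradiol co-injected. Killed under ether at set times; tissues KCl-washed, blotted, weighed, gamma counted; %ID/g, mean with SE.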
# [12] = test system: Rattus norvegicus; assay: Biodistribution in uterus / blood of Immature Female rat after 3 hour administration of 3 micro Ci (111 kBq) in the absence of 60 microg estradiol; format: ADME, organism-based; summary of the method: as §3
# [13] = test system: Rattus norvegicus; assay: Biodistribution in liver of Immature Female rat after 1 hr administration of 3 micro Ci (111 kBq) in the absence of 60 microg estradiol; format: ADME, organism-based; summary of the method: as §1
# [14] = test system: Rattus norvegicus; assay: Biodistribution in liver of Immature Female rat after 3 hour administration of 3 micro Ci (111 kBq) in the absence of 60 microg estradiol; format: ADME, organism-based; summary of the method: as §1
# [15] = test system: Rattus norvegicus; assay: Biodistribution in spleen of Immature Female rat after 5 hour administration of 3 micro Ci (111 kBq) in the absence of 60 microg estradiol; format: ADME, organism-based; summary of the method: as §4
# [16] = test system: Rattus norvegicus; assay: Biodistribution in kidney of Immature Female rat after 5 hour administration of 3 micro Ci (111 kBq) in the absence of 60 microg estradiol; format: ADME, organism-based; summary of the method: as §1
# [17] = test system: Rattus norvegicus; assay: Biodistribution in thyroid of Immature Female rat after 1 hr administration of 3 micro Ci (111 kBq) in the absence of 60 microg estradiol; format: ADME, organism-based, Thyroid gland; summary of the method: as §4
# [18] = test system: Rattus norvegicus; assay: Biodistribution in uterus / spleen, muscle, lungs of Immature Female rat after 12 hour administration of 3 micro Ci (111 kBq) in the absence of 60 microg estradiol; format: ADME, organism-based; summary of the method: as §3
# [19] = test system: Rattus norvegicus; assay: Biodistribution in fat of Immature Female rat after 1 hr administration of 3 micro Ci (111 kBq) in the absence of 60 microg estradiol; format: ADME, organism-based, Adipose tissue; summary of the method: as §1
# [20] = test system: Rattus norvegicus; assay: Biodistribution in uterus of Immature Female rat after 1 hr administration of 3 micro Ci (111 kBq) in the presence of (+E2); format: ADME, organism-based; summary of the method: as §2
# [21] = test system: Rattus norvegicus; assay: Biodistribution in uterus / spleen, muscle, lungs of Immature Female rat after 3 hour administration of 3 micro Ci (111 kBq) in the absence of 60 microg estradiol; format: ADME, organism-based; summary of the method: as §3
# [22] = test system: Rattus norvegicus; assay: Biodistribution in muscle of Immature Female rat after 1 hr administration of 3 micro Ci (111 kBq) in the absence of 60 microg estradiol; format: ADME, organism-based, Muscle tissue; summary of the method: as §4
# [23] = test system: Rattus norvegicus; assay: Biodistribution in blood of Immature Female rat after 1 hr administration of 3 micro Ci (111 kBq) in the presence of (+E2); format: ADME, organism-based; summary of the method: as §1
# [24] = test system: Rattus norvegicus; assay: Biodistribution in liver of Iimmature female rat after 1 hr administration of 3 micro Ci (111 kBq) in the presence of (+E2); format: ADME, organism-based; summary of the method: as §1
# [25] = test system: Rattus norvegicus; assay: Biodistribution in liver of Iimmature female rat after 3 hour administration of 3 micro Ci (111 kBq) in the absence of 60 microg estradiol; format: ADME, organism-based; summary of the method: as §1
# [26] = test system: Rattus norvegicus; assay: Biodistribution in uterus/spleen, muscle, lungs of immature female rat after 1 hr administration of 3 micro Ci (111 kBq) in the absence of 60 microg estradiol; format: ADME, organism-based; summary of the method: as §2
# [27] = test system: Rattus norvegicus; assay: Biodistribution in uterus/blood of immature female rat after 12 hour administration of 3 micro Ci (111 kBq) in the absence of 60 microg estradiol; format: ADME, organism-based; summary of the method: as §2
# [28] = test system: Rattus norvegicus; assay: Biodistribution in uterus/spleen, muscle, lungs of immature female rat after 5 hour administration of 3 micro Ci (111 kBq) in the absence of 60 microg estradiol; format: ADME, organism-based; summary of the method: as §2
# [29] = test system: Rattus norvegicus; assay: Biodistribution in uterus/spleen, muscle, lungs of immature female rat after 1 hr administration of 3 micro Ci (111 kBq) in the presence of (+E2); format: ADME, organism-based; summary of the method: as §2
# [30] = test system: Rattus norvegicus; assay: Biodistribution in uterus/spleen, muscle, lungs of immature female rat after 3 hour administration of 3 micro Ci (111 kBq) in the absence of 60 microg estradiol; format: ADME, organism-based; summary of the method: as §2
# [31] = test system: Rattus norvegicus; assay: Biodistribution in uterus/spleen, muscle, lungs of immature female rat after 12 hour administration of 3 micro Ci (111 kBq) in the absence of 60 microg estradiol; format: ADME, organism-based; summary of the method: as §2
ID/g [1],ID/g [2],ID/g [3],ID/g [4],ID/g [5],ID/g [6],ID/g [7],uterus/blood ratio [8],ID/g [9],ID/g [10],ID/g [11],ID/g [12],ID/g [13],ID/g [14],ID/g [15],ID/g [16],ID/g [17],ID/g [18],ID/g [19],ID/g [20],Structure (SMILES),other results
1.56%,0.34%,6.45%,10.39%,0.13%,4.78%,0.17%,15.7,0.29%,0.45%,0.1%,21.19%,2.04%,1.51%,0.38%,0.71%,217%,33.82%,1.71%,0.94%,CO[C@H]1C[C@@]2(C)[C@@H](CC[C@@]2(O)/C=C\I)[C@@H]2CCc3cc(O)c(F)cc3[C@H]21,ID/g [21]: 21.65%; ID/g [22]: 0.58%; ID/g [23]: 0.87%
–,–,–,–,–,–,–,–,–,–,–,–,–,–,–,–,–,–,–,–,CO[C@H]1C[C@@]2(C)[C@@H](CC[C@@]2(O)/C=C/I)[C@@H]2CCc3cc(O)c(F)cc3[C@H]21,ID/g [24]: 4.4%
2.03%,0.17%,12.64%,3.24%,0.83%,2.3%,0.1%,30.4,0.49%,0.26%,0.25%,44.23%,3.32%,2.65%,0.39%,0.94%,61%,50.9%,2.68%,1.02%,CO[C@H]1C[C@@]2(C)[C@@H](CC[C@@]2(O)/C=C/I)[C@@H]2CCc3c(ccc(O)c3F)[C@H]21,ID/g [21]: 16.64%; ID/g [22]: 0.98%; ID/g [23]: 0.28%
–,–,–,–,–,–,–,–,–,–,–,–,–,–,–,–,–,–,–,–,C[C@]12CC[C@@H]3c4cc(F)c(O)cc4CC[C@H]3[C@@H]1CC[C@@]2(O)/C=C/I,ID/g [25]: 2.87%; ID/g [26]: 1.42%; ID/g [27]: 0.92%; ID/g [28]: 1.14%; ID/g [29]: 0.81%; ID/g [30]: 1.49%; ID/g [31]: 1.25%
